{"source": "ChEMBL document CHEMBL1165938", "about": "“An isoaurone and other constituents from Trichosanthes kirilowii seeds inhibit hypoxia-inducible factor-1 and nuclear factor-kappaB” (J Nat Prod, 2010)", "key": {"[1]": {"assay": "Inhibition of NF-kappaB activity in human HeLa cells by SEAP reporter assay", "format": "cell-based", "method_in_brief": "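HeLa cells grown in DMEM with 10% FBS and penicillin/streptomycin at 37 °C, 5% CO2. NF-κB activity read by a secreted alkaline phosphatase (SEAP) reporter, with celastrol as positive control. Values are IC50s, mean ± SD from three experiments.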"}, "[2]": {"target": "Hypoxia-inducible factor 1-alpha (Homo sapiens, UniProt Q16665)", "assay": "Inhibition of hypoxia-induced HIF1alpha protein accumulation in human Hep3B cells treated for 30 mins measured after 12 hrs by Western blot analysis", "format": "functional, cell-based, Hep 3B2", "settings": "for inhibition: Hep 3B2", "method_in_brief": "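Hep3B cells (DMEM, 10% FBS, 37 °C) were pretreated with a range of compound concentrations for 30 min, then kept 12 h under normoxia or hypoxia (1% O2, 94% N2, 5% CO2, 37 °C). HIF-1α was detected by western blot with a mouse monoclonal anti-HIF-1α antibody. Topoisomerase-1 was probed as the loading control.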"}, "[3]": {"assay": "Cytotoxicity against human Hep3B cells after 24 hrs by MTT assay", "format": "cell-based", "settings": "hep 3b2, 24 h"}, "Hep 3B2": {"system": "Hep 3B2", "assay": "Inhibition of hypoxia-induced VEGF protein secretion in human Hep3B cells after 16 hrs by ELISA", "format": "functional, cell-based", "method_in_brief": "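Hep3B cells were seeded at 2 × 10^5 per well and exposed to a range of concentrations for 16 h under normoxia or hypoxia (1% O2, 5% CO2, 37 °C). VEGF in the culture supernatant was quantified with a DuoSet sandwich ELISA. 17-DMAG served as positive control. IC50s are mean ± SD from three experiments.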"}, "[4]": {"assay": "Inhibition of hypoxia-induced HIF1alpha protein accumulation in human Hep3B cells treated for 30 mins measured after 12 hrs by Western blot analysis", "settings": "hep 3b2"}}, "data": [{"smiles": "CC1=CC(=O)CC(C)(C)[C@@]1(O)/C=C/[C@@H](C)O", "note": "[BLUMENOL A]", "values": [{"measurement": "IC50", "setting": "[1]", "result": 12300, "unit": "nM"}, {"measurement": "IC50", "setting": "[2]", "result": 15800, "unit": "nM"}, {"measurement": "Activity", "setting": "[3]", "result": "Non-toxic"}, {"measurement": "IC50", "setting": "Hep 3B2", "result": 26200, "unit": "nM"}]}, {"smiles": "CC(=O)OC(C)(C)/C=C/C(=O)[C@](C)(O)[C@H]1[C@H](O)C[C@@]2(C)[C@@H]3CC=C4[C@H](C[C@H](O)C(=O)C4(C)C)[C@]3(C)C(=O)C[C@]12C", "note": "[CUCURBITACIN B]", "values": [{"measurement": "IC50", "setting": "[1]", "result": 61, "unit": "nM"}, {"measurement": "inhibition", "setting": "[2]", "result": "Dose-dependent effect"}, {"measurement": "IC50", "setting": "Hep 3B2", "result": 310, "unit": "nM"}]}, {"smiles": "COc1cc(O)cc2c1/C(=C\\c1ccc(O)cc1)C(=O)O2", "values": [{"measurement": "IC50", "setting": "[1]", "result": 560, "unit": "nM"}, {"measurement": "IC50", "setting": "[2]", "result": 690, "unit": "nM"}, {"measurement": "inhibition", "setting": "[2]", "result": "Dose-dependent effect"}, {"measurement": "Activity", "setting": "[3]", "result": "Non-toxic"}, {"measurement": "IC50", "setting": "Hep 3B2", "result": 930, "unit": "nM"}]}, {"smiles": "CO[C@H]1/C=C\\C=C(/C)C(=O)NC2=CC(=O)C(NCCN(C)C)=C(C[C@@H](C)C[C@H](OC)[C@H](O)[C@@H](C)/C=C(\\C)[C@@H]1OC(N)=O)C2=O", "note": "[ALVESPIMYCIN]", "values": [{"measurement": "IC50", "setting": "[4]", "result": 57, "unit": "nM"}]}, {"smiles": "CC(=O)OC(C)(C)/C=C/C(=O)[C@](C)(O)[C@H]1[C@H](O)C[C@@]2(C)[C@@H]3CC=C4[C@@H](C[C@H](O)C(=O)C4(C)C)[C@]3(C)C(=O)C[C@]12C", "note": "[CUCURBITACIN B]", "values": [{"measurement": "IC50", "setting": "[2]", "result": 270, "unit": "nM"}, {"measurement": "Activity", "setting": "[3]", "result": "Non-toxic"}]}, {"smiles": "CC1=C(O)C(=O)C=C2C1=CC=C1[C@@]2(C)CC[C@@]2(C)[C@@H]3C[C@](C)(C(=O)O)CC[C@]3(C)CC[C@]12C", "note": "[CELASTROL]", "values": [{"measurement": "IC50", "setting": "[1]", "result": 150, "unit": "nM"}]}, {"smiles": "COc1cc(/C=C/c2ccc(OC)c(O)c2)oc(=O)c1", "values": [{"measurement": "IC50", "setting": "[1]", "result": 400, "unit": "nM"}, {"measurement": "IC50", "setting": "[2]", "result": 810, "unit": "nM"}, {"measurement": "inhibition", "setting": "[2]", "result": "Dose-dependent effect"}, {"measurement": "Activity", "setting": "[3]", "result": "Non-toxic"}, {"measurement": "IC50", "setting": "Hep 3B2", "result": 1040, "unit": "nM"}]}]}
